For 18 molecules, IC50 and Activity results are on record in ChEMBL document CHEMBL2040740, “Synthesis and antitumor activity of formononetin nitrogen mustard derivatives” (Eur J Med Chem, 2012).

Experiment [1] relates to HCT-116. In words: Cytotoxicity against human HCT116 cells after 72 hrs by MTT assay. In kind it is functional, cell-based. The note with it: HCT-116, 72 h. The essentials: (§1)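 Cells grown at 37 °C in 5% CO₂/95% air, in RPMI-1640 or DMEM with 10% neonatal bovine serum or 10% FBS. Exposed to a concentration series for 72 h, then MTT added for a further 4 h at 37 °C. Formazan dissolved in DMSO and absorbance read at 570 and 630 nm. Triplicate wells in three independent experiments; IC50 calculated by dose-effect analysis.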

The subject of the next experiment is DU-145. In words: Cytotoxicity against human DU145 cells after 72 hrs by MTT assay. The note with it: DU-145, 72 h. It counts as functional, cell-based. The essentials: as §1
The subject of a further experiment is SGC-7901. The experiment can be described thus: Cytotoxicity against human SGC7901 cells after 72 hrs by MTT assay. The note with it: SGC-7901, 72 h. In kind it is functional, cell-based. The essentials: as §1
The subject of the next experiment is SH-SY5Y. In words: Cytotoxicity against human SH-SY5Y cells after 72 hrs by MTT assay. It counts as functional, cell-based. The gist of the method:
as §1

Experiment [2] concerns HeLa. In words: Cytotoxicity against human HeLa cells after 72 hrs by MTT assay. In kind it is functional, cell-based. The gist of the method: as §1
The test system of experiment [3] is HeLa. The experiment can be described thus: Cell cycle arrest in human HeLa cells assessed as accumulation in G2/M phase at 15 uM after 48 hrs by flow cytometry relative to control. In kind it is functional. The essentials:
(§2)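 Cells exposed to test agent for 48 h, then harvested, washed twice in PBS and fixed in 75% ice-cold ethanol at least overnight. DNA content of 10,000 events analysed by flow cytometry, giving percentage of cells in each cycle phase versus vehicle control.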

The subject of experiment [4] is HeLa. In words: Induction of apoptosis in human HeLa cells assessed as early to mid apoptotic cells at 5 uM after 48 hrs by annexinV-FITC/PI staining-based flow cytometry (reference value: 2.93%). It counts as functional. The gist of the method:
(§3)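 After 48 h treatment, cells washed twice in cold PBS and resuspended in binding buffer at 1 × 10⁵ cells/mL. Stained with Annexin V-FITC and propidium iodide in the dark for 15 min at room temperature, then analysed by flow cytometry. Lower-right quadrant scored as early-mid apoptotic, upper-right as late apoptotic/necrotic. Experiments performed three times.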

In experiment [5] the test system is HeLa. In words: Cell cycle arrest in human HeLa cells assessed as decrease in S phase cells at 3.75 to 15 uM after 48 hrs by flow cytometry. It counts as functional, cell-based. The gist of the method:
as §2

Experiment [6] deals with HeLa. The experiment can be described thus: Cell cycle arrest in human HeLa cells assessed as accumulation in G2/M phase after 48 hrs by flow cytometry. In kind it is functional, cell-based. The essentials:
as §2

Experiment [7] has as its system HeLa. The experiment can be described thus: Induction of apoptosis in human HeLa cells assessed as early to mid apoptotic cells at 10 uM after 48 hrs by annexinV-FITC/PI staining-based flow cytometry (reference value: 2.93%). In kind it is functional. The essentials: as §3
Experiment [8] concerns HeLa. In words: Induction of apoptosis in human HeLa cells assessed as late apoptotic to necrotic at 5 uM after 48 hrs by annexinV-FITC/PI staining-based flow cytometry (reference value: 1.98%). It counts as functional. The gist of the method:
as §3

Experiment [9] relates to HCT-116. In words: Induction of apoptosis in human HCT116 cells assessed as early to mid apoptotic cells at 2 uM after 48 hrs by annexinV-FITC/PI staining-based flow cytometry (reference value: 1.62%). It counts as functional. The gist of the method: as §3
The test system of experiment [10] is HCT-116. In words: Cell cycle arrest in human HCT116 cells assessed as accumulation in G2/M phase after 48 hrs by flow cytometry. In kind it is functional, cell-based. The essentials: as §2
The test system of experiment [11] is HCT-116. The experiment can be described thus: Cell cycle arrest in human HCT116 cells assessed as decrease in S phase cells at 2 to 8 uM after 48 hrs by flow cytometry. In kind it is functional, cell-based. The gist of the method: as §2
The test system of experiment [12] is HCT-116. In words: Induction of apoptosis in human HCT116 cells assessed as late apoptotic to necrotic cells at 2 uM after 48 hrs by annexinV-FITC/PI staining-based flow cytometry (reference value: 0.43%). In kind it is functional. The gist of the method:
as §3

For experiment [13], the system named is HCT-116. In words: Induction of apoptosis in human HCT116 cells assessed as late apoptotic to necrotic cells at 8 uM after 48 hrs by annexinV-FITC/PI staining-based flow cytometry (reference value: 0.43%). It counts as functional. The gist of the method: as §3
The subject of experiment [14] is HCT-116. The experiment can be described thus: Induction of apoptosis in human HCT116 cells assessed as early to mid apoptotic cells at 8 uM after 48 hrs by annexinV-FITC/PI staining-based flow cytometry (reference value: 1.62%). It counts as functional. The gist of the method: as §3
Experiment [15] relates to HCT-116. The experiment can be described thus: Cell cycle arrest in human HCT116 cells assessed as accumulation in G2/M phase at 8 uM after 48 hrs by flow cytometry relative to control. It counts as functional. The essentials:
as §2

Calls of active or inactive are those of the source. No cut-off for these calls is given here. A value given as a limit tells only on which side of the number the result lay.

For `CCC(C)Oc1ccc2c(=O)c(-c3ccc(OC)c(N(CCCl)CCCl)c3)coc2c1` (stereo not drawn), the IC50 in the experiment on HCT-116 [1] is 20.2 µM; in the experiment on DU-145 it was 28.8 µM; in the experiment on SGC-7901 it was 47.5 µM; in the experiment on SH-SY5Y it was 3.58 µM; in the experiment with HeLa [2], 18.9 µM.

Regarding `COc1ccc(-c2coc3cc(OC4CCCC4)ccc3c2=O)cc1N(CCCl)CCCl`, the IC50 was 8.75 µM in the experiment on HCT-116 [1]; 11.1 µM with DU-145; 15.2 µM with SGC-7901; 5.13 µM with SH-SY5Y; 19.3 µM in the experiment on HeLa [2].

Consider `CCOc1ccc2c(=O)c(-c3ccc(OC)c(N(CCCl)CCCl)c3)coc2c1`, for which the IC50 with HCT-116 [1] is 8.47 µM; with DU-145 it was 23.9 µM; with SGC-7901, 13 µM; in the experiment on SH-SY5Y, 11.9 µM; with HeLa [2] it was 10.7 µM.

As to `CCCOc1ccc2c(=O)c(-c3ccc(OC)c(N(CCCl)CCCl)c3)coc2c1`, the concentration for half-maximal inhibition (IC50) in the experiment with HCT-116 [1] was 15.2 µM; in the experiment with DU-145, 28.8 µM; in the experiment on SGC-7901, greater than 100 µM; in the experiment with SH-SY5Y, 7.89 µM; with HeLa [2], 12.8 µM.

As for `N[C@@H](Cc1ccc(N(CCCl)CCCl)cc1)C(=O)O` [MELPHALAN], the IC50 with HCT-116 [1] stood at 20.9 µM; in the experiment with DU-145 it was 96.3 µM; in the experiment with SGC-7901, 51 µM; with SH-SY5Y, 5.5 µM; in the experiment on HeLa [2] it was 24 µM.

Take `COc1ccc(-c2coc3cc(OC4CCCCC4)ccc3c2=O)cc1N(CCCl)CCCl`: the Activity with HeLa [3] is 21.33%; in the experiment with HeLa [4], 3.06%; in the experiment on HeLa [6] it was “Dose-dependent effect”; in the experiment on HeLa [7], 8.83%; in the experiment with HeLa [8] it was 3.27%. Further, the IC50 in the experiment with HCT-116 [1] was found to be 6.54 µM; in the experiment with DU-145 it was 11.2 µM; in the experiment with SGC-7901, 15.8 µM; with SH-SY5Y it was 4.44 µM; with HeLa [2], 8.29 µM. For the same molecule, the outcome with HeLa [5] was Active.

Regarding `C=CCOc1ccc2c(=O)c(-c3ccc(OC)c(N(CCCl)CCCl)c3)coc2c1`, the half-inhibitory concentration (IC50) in the experiment with HCT-116 [1] stood at 7.54 µM; in the experiment on DU-145, 15.4 µM; with SGC-7901 it was 10.2 µM; in the experiment with SH-SY5Y it was 4.51 µM; in the experiment on HeLa [2], 9.22 µM.

Regarding `COc1ccc(-c2coc3cc(OCC=C(C)C)ccc3c2=O)cc1N(CCCl)CCCl`, the IC50 was 13.8 µM with HCT-116 [1]; 12.2 µM in the experiment with DU-145; 19.8 µM in the experiment with SGC-7901; 5.25 µM with SH-SY5Y; 18 µM in the experiment with HeLa [2].

In the case of `COc1ccc(-c2coc3cc(OCc4ccccc4)ccc3c2=O)cc1N(CCCl)CCCl`, the IC50 in the experiment on HCT-116 [1] is 4.97 µM; in the experiment with DU-145, 26.5 µM; with SGC-7901 it was 18.8 µM; in the experiment with SH-SY5Y it was 11.4 µM; with HeLa [2] it was 16.4 µM.

For the molecule `COc1ccc(-c2coc3cc(OC4CCCCCC4)ccc3c2=O)cc1N(CCCl)CCCl`, the IC50 in the experiment on HCT-116 [1] was 5.72 µM; in the experiment with DU-145 it was 10.1 µM; with SGC-7901, 14.3 µM; in the experiment on SH-SY5Y, 2.08 µM; with HeLa [2], 8.85 µM.

In the case of `COc1ccc(-c2coc3cc(OCc4ccc(C)cc4)ccc3c2=O)cc1N(CCCl)CCCl`, the IC50 in the experiment on HCT-116 [1] was 9.41 µM; in the experiment with DU-145, 18.8 µM; in the experiment on SGC-7901 it was 7.73 µM; in the experiment on SH-SY5Y, 49.9 µM; in the experiment with HeLa [2], 12.6 µM.

As for `C=C(C)COc1ccc2c(=O)c(-c3ccc(OC)c(N(CCCl)CCCl)c3)coc2c1`, the IC50 was 14.6 µM in the experiment on HCT-116 [1]; 15.6 µM in the experiment on DU-145; 15.4 µM with SGC-7901; 10.8 µM with SH-SY5Y; 18.3 µM with HeLa [2].

`CCCCOc1ccc2c(=O)c(-c3ccc(OC)c(N(CCCl)CCCl)c3)coc2c1`: the IC50 in the experiment on HCT-116 [1] was 17.1 µM; with DU-145 it was 8.28 µM; in the experiment on SGC-7901 it was 11.8 µM; with SH-SY5Y it was 16.3 µM; with HeLa [2], 11.8 µM.

For the molecule `COc1ccc(-c2coc3cc(OCCc4ccccc4)ccc3c2=O)cc1N(CCCl)CCCl`, the IC50 in the experiment on HCT-116 [1] is 8.05 µM; in the experiment on DU-145 it was 7.57 µM; with SGC-7901 it was 11 µM; in the experiment on SH-SY5Y, 3.84 µM; in the experiment on HeLa [2] it was 17.8 µM.

With `COc1ccc(-c2coc3cc(OCCC(C)C)ccc3c2=O)cc1N(CCCl)CCCl`, the IC50 with HCT-116 [1] was found to be 7.67 µM; in the experiment with DU-145 it was 6.6 µM; in the experiment with SGC-7901, 9.47 µM; in the experiment with SH-SY5Y, 10.4 µM; with HeLa [2] it was 9.81 µM.

Consider `COc1ccc(-c2coc3cc(O)ccc3c2=O)cc1N(CCCl)CCCl`, for which the IC50 in the experiment with HCT-116 [1] turned out to be 4.1 µM; with DU-145, 22.6 µM; with SGC-7901, 8.2 µM; with SH-SY5Y, 2.7 µM; in the experiment with HeLa [2], 56.3 µM.

`COc1ccc(-c2coc3cc(OC(C)C)ccc3c2=O)cc1N(CCCl)CCCl`: the IC50 is 3.8 µM in the experiment with HCT-116 [1]; 19.5 µM with DU-145; 9.21 µM with SGC-7901; 2.17 µM in the experiment with SH-SY5Y; 12.5 µM in the experiment on HeLa [2]. For the same molecule, the Activity with HCT-116 [9] is 9.95%; in the experiment on HCT-116 [10], “Dose-dependent effect”; with HCT-116 [12], 0.38%; with HCT-116 [13], 43.72%; in the experiment with HCT-116 [14], 38.1%; in the experiment on HCT-116 [15] it was 24.84%. Also, the result in the experiment with HCT-116 [11] was Active.

Consider `COc1ccc(-c2coc3cc(O)ccc3c2=O)cc1` [FORMONONETIN], for which the IC50 in the experiment with HCT-116 [1] was 61 µM; in the experiment on DU-145, greater than 100 µM; in the experiment with SGC-7901 it was 2.17 µM; in the experiment with SH-SY5Y, greater than 100 µM; with HeLa [2], 8.51 µM.
